Screening results deposited in PubChem by Broad Institute.
The list is not random: actives were taken first. Their share in the collection is about 1.9%.
Cneo AK release = Cryptococcus neoformans cell lysis inducers, primary screen, AK release luminescence, single concentration; C. neoformans lysis, adenylate kinase release luminescence, 4 h; normalised: neutral wells 0, clomiphene wells 100; lysis activity, % at 15 µM; 360,000 tested, 0.2% active; AID 651654, 2012;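 active = mean lysis activity across replicates of at least 80%, whatever share of replicates individually reach that level; inactive = mean lysis activity below 80%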
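Schedule: static 4 h at 37 °C with compound, 1 h detection; system: C. neoformans cells; benchmarks: Clomiphene as positive control; buffer or medium: fresh YPD medium; measure: luminescence rise reflecting yeast cell lysis; measured by: luminescent adenylate kinase detection reagent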
XiGFP reactiv = activators of inactive X chromosome reactivation, primary screen, imaging, XiGFP fibroblasts, GFP high-content imaging, set 2. activation, % at 7.58 µM. XiGFP mouse fibroblasts, % GFP-positive cells imaging, 3 d; cells co-treated with 5-aza-dC sensitizer; scaled so ellipticine positive control = 100%. AID 743238, 2013. 360,000 tested, 0.055% active;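 active = mean normalized replicate activation at least 10% and every replicate at or above 10%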;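 note: 0% = median of on-plate neutral control wells and 100% = ellipticine 6 µM median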
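System: 68-5-11 XiGFP fibroblast line | Buffer or medium: DMEM containing 5-aza-dC | Compound: Single point | Times: Compounds 3 days, fix/stain 15 min at room temperature | Benchmarks: Positive control ellipticine, 6 µM final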
FN deposit inh = inhibitors of fibronectin matrix deposition, primary screen, AH1F cells, Alexa488-fibronectin fluorescence, plate reader; AH1F fibroblasts, overnight; inhibition, % at 12.6 µM; 350,000 tested, 0.086% active;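 active = mean inhibition across replicates of 30% or more, regardless of how many single replicates reach that level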;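 note: positive control wells lacked labelled fibronectin entirely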
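Material: AH1F fibroblast monolayer depositing Alexa488-labelled fibronectin into matrix | Input: 10000 AH1F cells/well | Medium: DMEM plus 2% serum, read in PBS | Reagent: Alexa488-fibronectin, 24 nM final in well | Compound dosing: One dose per compound, pinned | Schedule: 1 h adhesion, overnight exposure | Measured by: Fluorescence at 485 nm excitation, 525 nm emission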
PGC1a acetyl inh = inhibitors of PGC1a acetylation signal, primary screen, cell-based, U2OS, AlphaScreen, inhibitor mode | AlphaScreen anti-acetyl-lysine; with virally co-expressed GCN5 acetyltransferase | inhibition, % at 15.6 µM | 350,000 tested, 0.17% active | AID 651687, 2012;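 active = every replicate shows inhibition of at least 40%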;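 note: 0% = neutral control wells and 100% = positive control wells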
DENV2 CPE rescue = inhibitors of DENV2 cytopathic effect, primary screen, cell-based, plate reader, single concentration; AID 651640, 2012; DENV2-infected cells, cytopathic effect rescue; 350,000 tested, 1.7% active; CPE inhibition, % at 9.99 µM; in the data active = CPE inhibition above about 20%, passing the limit was not always enough; tested in BHK-21 cells;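 note: 0% = median of neutral control wells and 100% = median of positive control wells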
F508del corr = F508del CFTR correction, initial screen, CFBE line, single point | 350,000 tested, 0.36% active | activity (quench increase), % at 7.58 µM | CFBE cells, YFP halide quenching; stimulated with forskolin plus potentiator P3; % fluorescence drop versus neutral controls;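 active = mean added fluorescence quench of at least 8% versus neutral control, with both replicates also reaching 8%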;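 note: cells transiently co-express mutant CFTR-F508del with the halide-sensitive YFP; corrector assay measuring rescue of mutant channel to the surface after 24 h compound exposure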
An asterisk follows results filed as active; ? = inconclusive; / = not tested or not shown; ! = a repeat was not active.

SMILES	Cneo AK release	XiGFP reactiv	FN deposit inh	PGC1a acetyl inh	DENV2 CPE rescue	F508del corr
CCCN1C[C@H](C)[C@H](OC)CN(C)C(=O)c2cc(NC(=O)Nc3ccccc3F)ccc2OC[C@H]1C	-1.8	0.3	3.2	8.1	0.6	1.7
CCCNC(=O)N1CCC2(CC1)CN(C(=O)COC)[C@H](CO)c1[nH]c3cc(OC)ccc3c12	/	0.1	-1.7	4.5	28.4*	1.9
Nc1nc(-c2ccccc2)c(CCCOc2ccc(NC(=O)CBr)cc2)c(=O)[nH]1	9.8	-0.2	-3.0	1.7	24.4*	-1.3
Cc1ccc(Sc2nc(C)c([N+](=O)[O-])c(C)c2C#N)cc1	-1.8	-0.1	2.3	4.5	28.9*	-3.8
Cc1noc(C)c1NC(=O)N(C)C[C@@H]1OCCCC[C@H](C)Oc2ccc(NS(=O)(=O)c3ccc(Cl)cc3)cc2C(=O)N([C@H](C)CO)C[C@@H]1C	0.1	0.0	-4.3	13.8	32.2*	-1.2
CC(NC(=O)C12CC3CC(CC(C3)C1)C2)C(=O)N/N=C/C1=C(N2CCOCC2)C(=C\c2ccccc2)/CC1 (stereo not drawn)	0.8	0.2	0.0	/	133.4*	-1.8
CCCC(=O)N1CCC2(CC1)CN(S(C)(=O)=O)[C@H](CO)c1c2c2ccc(OC)cc2n1C	/	0.3	/	4.1	58.8*	0.8
COc1ccc(-c2nc(CN3CCC(C(=O)N4CCOCC4)CC3)c(C)o2)c(OC)c1	0.3	0.0	-22.1	-1.4	43.6*	-0.8
C[C@@H]1CN([C@H](C)CO)C(=O)c2cc(N(C)C)ccc2O[C@@H](C)CCCCO[C@H]1CN(C)S(=O)(=O)c1cn(C)cn1	-3.4	0.2	-5.5	-0.6	3.5	1.5
O=c1cc(-c2ccc(O)c(O)c2)oc2cc(O)cc(O)c12	-2.0	0.1	0.0	/	5.6	8.0*
CNC[C@H]1Oc2ccc(NC(=O)NC(C)C)cc2CC(=O)N(C)C[C@H]1C	/	-0.1	-3.6	/	/	/
C[C@@H]1CN([C@H](C)CO)S(=O)(=O)c2ccc(-c3cccc(C#N)c3)cc2O[C@H]1CN(C)C(=O)Nc1cc(F)ccc1F	-3.5	0.0	7.5	-3.3	29.4*!	1.7
COc1ccccc1C#Cc1ccc([C@H]2[C@@H](C#N)N(C(=O)C3CCCC3)[C@H]2CO)cc1	/	0.1	-8.1	-19.2	-17.3	-1.5
N#C[C@H]1[C@@H](c2ccc(C#Cc3ccccc3F)cc2)[C@H](CO)N1C(=O)C1CC1	-0.1	0.4	5.0	-11.8	2.7	-1.4
CC(=O)Nc1ccc(C(=O)Nc2cc(C(F)(F)F)ccc2-n2cnc3ccccc32)cc1	/	0.0	-0.9	/	/	/
C[C@@H]1CN([C@H](C)CO)C(=O)c2cccc(NC(=O)Nc3ccc(F)cc3)c2O[C@H]1CN(C)Cc1ccc(C(F)(F)F)cc1	0.6	-0.5	/	-1.3	/	2.1
COc1ccc(NC(=O)N(C)C[C@H]2OCCCC[C@H](C)Oc3ccc(NS(=O)(=O)c4ccc(OC)cc4)cc3C(=O)N([C@H](C)CO)C[C@@H]2C)cc1	41.7	0.2	6.4	-6.4	-6.6	-2.0
C[C@H](CO)N1C[C@H](C)[C@@H](CN(C)C(=O)C2CC2)Oc2cc(C#C[C@@H](C)O)ccc2S1(=O)=O	0.2	0.0	-1.2	12.0	-11.0	0.5
Cc1ccc(S(=O)(=O)N(Cc2cc3ccccc3[nH]c2=O)c2cccc(C)c2)cc1	-2.5	-0.1	6.8	6.7	-7.0	14.4*
COc1cc(C(=O)NCCNc2nc3c(C)cccc3cc2C#N)cc(OC)c1OC	-0.2	0.2	4.7	9.4	?	-1.8
CCCC#Cc1ccc([C@H]2[C@@H](CO)N3CCCCN(CC4CC4)C[C@H]23)cc1	0.8	/	/	-14.8	1.2	2.2
C/C=C/c1cnc2c(c1)C(=O)N([C@@H](C)CO)C[C@@H](C)[C@@H](CN(C)C(=O)NC1CCCCC1)O2	-1.9	0.1	-11.8	1.6	-5.6	3.0
COCCNC(=O)C[C@H]1C[C@H]2c3cc(NC(=O)C4CCOCC4)ccc3O[C@H]2[C@@H](CO)O1	/	0.4	3.0	/	/	/
CN(C[C@H](Cc1ccccc1)N(C[C@H](Cc1ccccc1)N(CCC(C)(C)C)N=O)N=O)N=O	0.7	0.0	-12.3	-0.9	/	8.8*
Cc1ccc(-c2nc(=O)[nH]c3ccccc23)cc1	-1.6	0.0	-0.7	2.1	-2.6	-0.9
SMILES	Cneo AK release	XiGFP reactiv	FN deposit inh	PGC1a acetyl inh	DENV2 CPE rescue	F508del corr
Cc1csc(=O)n1CCC(=O)OCC(=O)Nc1cc([N+](=O)[O-])ccc1Cl	2.6	0.0	0.1	-8.9	36.8*	-2.2
CCOc1ccccc1OCC(=O)NC1CCSc2ccccc21 (stereo not drawn)	5.8	0.1	-21.7	-12.1	?	-0.9
COc1cccc(-c2ccc([C@@H]3[C@H]4CN(C(=O)c5ccc(F)cc5)CCCCN4[C@H]3CO)cc2)c1	0.9	0.0	/	-21.5	5.9	-1.0
O=C(C[C@@H]1C[C@H]2c3cc(NC(=O)Nc4ccccc4)ccc3O[C@H]2[C@H](CO)O1)NCc1ccccn1	-1.4	0.0	17.9	21.5	?	-1.4
CN1CCCCN2[C@H](CO)[C@@H](c3ccc(-c4ccc(F)cc4)cc3)[C@@H]2C1	7.2	0.0	-4.2	6.4	60.8*	-0.5
COc1ccc(S(=O)(=O)N(C)C[C@H]2Oc3ccc(NS(=O)(=O)c4cccs4)cc3CC(=O)N([C@@H](C)CO)C[C@@H]2C)cc1	1.4	0.2	/	0.7	26.3*	-2.7
Nc1nc(F)nc2c1ncn2[C@@H]1O[C@H](CO)[C@@H](O)[C@@H]1O	-0.6	-0.1	/	-14.1	-0.1	-2.5
O=C(c1ccc2c(c1)C(=O)N(CCCO)C2=O)c1ccc2c(c1)C(=O)N(CCCO)C2=O	1.9	/	/	-9.1	/	/
CCCNC(=O)N1CC2(CCN(CC3CCCC3)CC2)c2c([nH]c3cc(OC)ccc23)[C@@H]1CO	/	0.3	/	/	29.8*	-0.3
CCCCc1c(-c2ccccc2OC)ncn1CCc1ccccc1Cl	/	0.1	-27.4	/	32.0*	7.0
COc1cccc(S(=O)(=O)N2CCC3(CC2)CN(C(=O)Nc2ccc(F)cc2)[C@@H](CO)c2[nH]c4cc(OC)ccc4c23)c1	/	0.3	/	/	-5.7	1.5
CC1CCCN(Cc2c(O)ccc3c4c(c(=O)oc23)CCCC4)C1 (stereo not drawn)	3.0	0.4	31.1*	?	-2.2	2.8
